Compound activity: PubChem, several laboratories
An excerpt weighted towards active compounds, which were near 2.7% of everything screened.
LYP inh 2: inhibitors of human LYP (PTPN22) phosphatase | Q9Y2R2 | inhibition, % at 2 µM | 96,000 tested, 0.21% active | recombinant LYP catalytic domain, DiFMUP fluorescence | AID 640;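 active means inhibition at 2 µM at or above a set limit, the screen mean plus 3 SD, cut at about 24% in these data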;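 further: 0% = DMSO with enzyme and 100% = enzyme fully blocked by orthovanadate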
PLK1 PBD inh: blocks phosphopeptide binding to human Plk1 polo box domain; Plk1 PBD phosphopeptide binding, fluorescence polarization; inhibition, %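 (tested at about 20 µM)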; 97,000 tested, 0.13% active; AID 693; in the data active means inhibition above about 34%, passing the limit was not always enough
PLK1 inh: inhibitors of human PLK1 kinase. inhibition, % at 10 µM. 97,000 tested, 0.53% active. recombinant PLK1 kinase, TR-FRET peptide phosphorylation. P53350;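 active means inhibition of 50% or more in the single-concentration screen; inactive means inhibition below 50%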;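 further: 0% = DMSO max control and 100% = H-89 dihydrochloride min control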
HIV Rev-RRE inh: disrupts HIV-1 Rev binding to RRE RNA; inhibition, % at 8 µM; Rev peptide-RRE RNA binding, FRET; AID 704; 97,000 tested, 0.79% active; P05866;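 active means inhibition above the screen-wide mean plus 3 SD, cut at about 35% in these data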;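 further: 0% = median DMSO wells and 100% = median Neomycin B control wells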
Target sequence (P05866 whole entry, looked up): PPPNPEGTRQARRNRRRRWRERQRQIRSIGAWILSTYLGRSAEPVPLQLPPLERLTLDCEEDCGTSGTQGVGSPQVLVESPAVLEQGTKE
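assay system = Cy5-tagged RRE RNA duplex with fluorescein-tagged Rev peptide | incubation = 5 + 15 min at 25 °C | also added = labelled Rev peptide | measure = % inhibition of FRET ratio versus controls | benchmarks = DMSO wells as 0% and neomycin B wells as 100% inhibition | measured by = FRET fluorescence readout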
PLAP act: human PLAP activation; P05187; purified PLAP enzyme, luminescent substrate read-out; active compounds read high; activation fold at 20 µM; 96,000 tested, 1.2% active; in the data active means activation fold above about 2
LYP act: increases human PTPN22 phosphatase activity; 96,000 tested, 0.11% active; Q9Y2R2; recombinant LYP, DiFMUP fluorescence; 0 = plate median, 100 = signal doubled; activation, % at 2 µM; AID 697;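 active means activation at 2 µM above a set limit, the mean plus 5 SD, cut at about 37% in these data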
An asterisk follows results filed as active; nt = no result given; [ ] = remark or other dose.

SMILES	LYP inh 2	PLK1 PBD inh	PLK1 inh	HIV Rev-RRE inh	PLAP act	LYP act
Cn1c(=O)c2c(ncn2CC(=O)Nc2nc(-c3ccccc3Cl)cs2)n(C)c1=O	nt	nt	nt	nt	1.1	nt
COc1ccc(CCNC(=O)C2CCN(Cc3nc(-c4cccc(Cl)c4)oc3C)CC2)cc1OC	nt	nt	nt	nt	2.2*	nt
CCCn1c(C)nc2c(c1=O)c1nc3ccccc3nc1n2CCc1ccccc1	6	-25	-7	10	nt	-9
N#CC1=C(N)SC(N)=C(C#N)C1Cc1ccccc1	-8	4	43	47*	1.2	6
Cc1cccc(-c2csc(N)c2C(=O)OC(C)C)c1	7	-1	3	-4	nt	-9
CCOC(=O)C1CCC2(CC1)C(C#N)=C(N)Oc1n[nH]c(C)c12 (stereo not given)	-6	-14	70*	-2	nt	7
Cn1c(-c2c(N)n(C3CCCC3)c3nc4ccccc4nc23)nc2ccccc21	-1	-3	-17	58*	1	0
Nc1cc(=O)[nH]c(SCCNS(=O)(=O)c2ccccc2)n1	15	4	-13	9	1.2	-16
Nc1c(C(=O)C2CC2)sc2nc(-c3cccs3)cc(C(F)(F)F)c12	-5	-10	-30	107*[fluorescence artefact?]	1.1	8
CC1CCCCC1NC(=O)COC(=O)c1ccc(N(C)C)cc1 (stereo not given)	-4	-39	-2	1	0.8	4
O=[N+]([O-])c1ccc(N/N=C\c2cccn2-c2ccccc2)nc1	3	-2	5	41*	0.9	2
O=C(CN1CCN(S(=O)(=O)c2ccccc2)CC1)NC(=O)NC1CCCCC1	-6	15	-10	3	1.7	4
O=C(Oc1ccccc1C(=O)N1CCOCC1)c1ccc(Br)cc1	-5	7	-9	-4	1.1	2
CCOC(=O)c1c(NC(=S)Nc2ccccc2)sc2c1CCN(CC)C2	-2	-51	-21	121*[fluorescence artefact?]	0.9	7
Cc1ccc(NC(=O)CSc2nc3ccccc3c(=O)n2CCCN2CCCCC2)cc1C	-9	2	-5	2	2.6*	11
Cc1ccc(S(=O)(=O)NCC23C=CC(O2)C2C(=O)N(c4ccccc4)C(=O)C23)cc1 (stereo not given)	9	-10	-1	9	0.9	-10
CCn1c(SCc2nc3ccccc3c(=O)[nH]2)nnc1-c1cccnc1	2	8	-4	0	1.1	2
CCOC(=O)c1cnc(Nc2nc3ccccc3o2)nc1C	6	3	9	-4	2.8*	-4
N#CC1=C(SCC(=O)c2cc3ccccc3oc2=O)NC(=O)C(C#N)C12CCCC2 (stereo not given)	6	-8	-14	113*[fluorescence artefact?]	1.5	-9
COc1ccc(N2CCN(C(=O)C3CCCN(S(=O)(=O)c4cccc5cccnc45)C3)CC2)cc1 (stereo not given)	2	5	-1	8	1.5	-3
Nc1c(C(=O)Nc2ccccc2)sc2nc(-c3ccco3)ccc12	-6	-10	-1	36*	1.3	3
Cc1cccc(NC(=O)CSc2ncnc3nc[nH]c23)c1	-11	21	55*	3	1.5	14
CCCCN(CC)CCNC(=O)C1c2cc(OC)c(OC)cc2C(=O)N2CCc3ccccc3C12 (stereo not given)	5	-23	-7	9	2*	-7
COc1ccc(CCN2C(=O)c3[nH]nc(-c4ccccc4O)c3C2c2cccc(Cl)c2)cc1 (stereo not given)	6	-16	-11	5	1	-4
O=C1CC(c2ccccc2)CC(O)=C1C=NCCN1CCNCC1 (stereo not given)	-2	-11	-5	5	0.9	1
SMILES	LYP inh 2	PLK1 PBD inh	PLK1 inh	HIV Rev-RRE inh	PLAP act	LYP act
Cc1cccc(S(=O)(=O)c2c(N)n(Cc3ccco3)c3nc4ccccc4nc23)c1	3	-7	-1	74*	1.9	-3
O=C(O)c1ccc(-n2nnnc2SCc2ccccc2F)cc1	nt	29	59*	6	1.1	nt
Cc1c(C(=O)O)nn(-c2ccccc2)c(=O)c1C#N	nt	1	63*	7	1	nt
CC(=O)NCCn1c(SCc2ccc(C)cc2C)nc2ccccc2c1=O	-10	-1	3	8	2.5*	8
CC(C)Cn1c(N)c(C(=O)NCC2CCCO2)c2nc3ccccc3nc21 (stereo not given)	4	-10	-7	11	2*	-4
CN=C(NC#N)SCC(=O)c1ccc(Cl)cc1Cl	-4	9	62*	0	1.6	5
Cc1nn(-c2cc(N3CCCCC3)ccc2[N+](=O)[O-])c(=O)c2ccccc12	-1	22	-9	1	nt	1
